Screening results deposited in PubChem BioAssay by several laboratories.
Shown is part of a subset that was picked to be rich in hits.
CHOP UPR activ – activators of apoptotic CHOP UPR arm, primary screen, cell-based, CHO-CHOP luciferase reporter, luminescence, uHTS. UPR activation; percent of tunicamycin response over DMSO baseline. activation, % at 10 µM. 330,000 tested, 0.34% active;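 active = at 10 µM dose, activation of 40% or more, normalized to positive control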;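 note: 100% = tunicamycin at 10 µg/mL and 0% = DMSO alone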
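Evaluation: % reporter activation, DMSO baseline versus tunicamycin full activation; System: CHO-CHOP luciferase reporter cell line; Input: 500 cells/well; Incubation: 6 h compound treatment, 37 °C; Measured by: Steady-Glo luciferase luminescence; Dosing: one dose, 10 µM in 0.5% DMSO; Buffer or medium: F12 medium, 10% FBS; Benchmarks: positive tunicamycin 10 µg/mL, negative DMSO alone.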
VLA-4 inh – inhibition in human VLA-4 binding assay, primary screen, VLA-4 allosteric modulator project, MLPCN library, flow cytometry, VLA-4 expressing cells; ligand binding flow cytometry; 330,000 tested, 0.2% active; Integrin alpha-4 (Homo sapiens), P13612; inhibition, % (about 7 µM as worked out from the volumes in the protocol); in the data active = inhibition above about 50%
UPR XBP1 act – activators of adaptive XBP1 UPR arm, primary screen, cell-based, CHO-XBP1 luciferase reporter, luminescence, uHTS; 330,000 tested, 0.33% active; IRE1-XBP1 UPR activation; percent of tunicamycin response, DMSO as zero; activation, % at 20 µM; AID 463104, 2010;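 active = versus positive control, 20 µM dose yields 30% or more activation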;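 note: 100% = tunicamycin at 10 µg/mL and 0% = DMSO only wells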
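Assay system: CHO-XBP1 luciferase reporter cells; Schedule: 6 h treatment, 37 °C; Detection: glow luminescence from Steady-Glo reagent; Benchmarks: high control tunicamycin 10 µg/mL final, low control DMSO vehicle only.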
CHOP inhibitor – inhibitors of CHOP promoter induction, primary screen, cell-based, unfolded protein response, luciferase reporter; CHO-K1 CHOP-promoter luciferase, tunicamycin-induced, 15-18 h; inhibition, % at 10 µM; 220,000 tested, 3.8% active; AID 2732, 2010;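 active = compounds that reduced the stress-induced luciferase reporter signal by more than about 70% of percent inhibition, limit read from the data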;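 note: 0% = tunicamycin plus vehicle and 100% = wells without tunicamycin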
B2AR ag – beta2AR agonists driving receptor internalization, primary screen, cell-based, FAP fluorogen, flow cytometry | Beta-2 adrenergic receptor (Homo sapiens), P07550 | Am2.2-beta2AR cells | response, % (no concentration beside the values) | 340,000 tested, 0.43% active | AID 504454, 2011;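 active = response above a set limit, near 3 SD of response in nonfluorescent compounds, cut at about 42% in these data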
Target sequence (P07550 whole entry, looked up): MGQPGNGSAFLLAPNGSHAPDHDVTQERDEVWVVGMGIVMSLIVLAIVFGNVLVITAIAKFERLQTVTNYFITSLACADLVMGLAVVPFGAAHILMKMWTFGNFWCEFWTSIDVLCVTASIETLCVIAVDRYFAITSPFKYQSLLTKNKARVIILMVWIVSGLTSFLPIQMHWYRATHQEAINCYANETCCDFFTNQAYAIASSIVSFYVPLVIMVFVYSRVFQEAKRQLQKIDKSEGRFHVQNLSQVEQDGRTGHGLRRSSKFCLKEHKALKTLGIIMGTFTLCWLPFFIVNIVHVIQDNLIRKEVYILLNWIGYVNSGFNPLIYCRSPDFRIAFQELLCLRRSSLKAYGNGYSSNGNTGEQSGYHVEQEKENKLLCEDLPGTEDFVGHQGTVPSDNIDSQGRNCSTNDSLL
* = called active by the depositor; x = no result given.

SMILES | CHOP UPR activ | VLA-4 inh | UPR XBP1 act | CHOP inhibitor | B2AR ag
CC(=O)Nc1ccc2c(CSc3nnc(N)s3)cc(=O)oc2c1 | 1 | -1 | -1 | 5 | -13
Cc1ccc(OCC(=O)NNC(=O)CSc2ncnc3sc(C)c(C)c23)cc1 | -2 | -6 | 2 | 89* | 1
Nn1c(Cc2cccc3ccccc23)nnc1SCc1c(F)cccc1Cl | 0 | 9 | -3 | 35 | -5
COc1cccc(CNC(=O)C(C)n2ccc3cc(S(=O)(=O)N4CCCC4)ccc32)c1 (centres undefined) | -2 | 0 | -2 | x | 3
CC1CCc2c(sc(NC(=O)CSc3nnc(-c4ccccc4)o3)c2C#N)C1 (centres undefined) | 1 | -11 | -2 | 74* | 5
CCCCCCCc1c(C)nc(N2CCOCC2)[nH]c1=O | -1 | 4 | -2 | 72* | -5
CCCCn1c(SCc2ccc(Cl)cc2)nc2c1c(=O)[nH]c(=O)n2C | 1 | -5 | 17 | 82* | -8
Cc1cc(C)c2nc(-c3ccccn3)cc(C(=O)NCCc3ccc(S(N)(=O)=O)cc3)c2c1 | -2 | -10 | -3 | 89* | -2
O=C(CCC(=O)N1CCOc2ccccc21)Nc1ccccc1Cl | -3 | 12 | -1 | x | 3
CCN1C(=O)[C@@H]2Cc3c([nH]c4ccccc34)C(c3cc(OC)c(OC)c(OC)c3)N2C1=S (some centres undefined) | 0 | -277 | -4 | x | -30
Fc1ccccc1COc1cccc(/C=N/n2cnnc2)c1 | -2 | -13 | -2 | 72* | 3
Nc1[nH]n2c(=O)c3c(nc2c1N=Nc1ccccc1)CCCC3 | 1 | 9 | 3 | -86 | -2
CC(/C=N/NC(=O)c1n[nH]c2c1CCC2)=C\c1ccccc1 | 4 | 45 | 18 | x | x
O=C(CSCCNS(=O)(=O)c1ccccc1)Nc1ccccc1 | 0 | 2 | -3 | 74* | 2
CC1CN=C(c2cccn2Cc2ccc(F)cc2Cl)O1 (centres undefined) | -2 | 0 | -1 | 72* | -2
CCCC1CCC(c2ccc(/C(N)=N/O)cc2)CC1 (centres undefined) | 3 | 3 | 4 | 81* | 0
CCCC1(CC)C(=O)NC(=O)N=C1N (centres undefined) | x | x | x | x | -4
CCCCN1C(=O)c2ccc(C(=O)NCCN3C(=O)S/C(=C\c4cccnc4)C3=O)cc2C1=O | -1 | -9 | -2 | 76* | 12
CCC(C(=O)Nc1nnc(-c2ccco2)s1)c1ccccc1 (centres undefined) | 1 | -2 | 2 | 75* | -3
O=C(CC1S/C(=N/N=C/c2cccs2)NC1=O)Nc1ccc(Cl)cc1 (centres undefined) | 0 | 1 | 9 | 94* | -4
Cc1ccc(C)c(S(=O)(=O)NC(C)C(=O)Nc2ccc(-c3nc4ccccc4s3)cc2)c1 (centres undefined) | 4 | -41 | 1 | 80* | -7
CC1(C)CC(=O)C=C(NCc2ccccc2)C1 | 0 | -5 | -3 | 8 | 2
CC(C)c1ccc(CNc2ccc([N+](=O)[O-])cn2)cc1 | 5 | -2 | 1 | 83* | 14
CCCCc1c(C)c(C#N)c2nc3ccccc3n2c1Cl | x | x | x | 106* | x
CC1CCCCN1C(=O)c1cc2nc(-c3ccccc3)cc(-c3ccccc3)n2n1 (centres undefined) | 8 | -31 | 6 | 82* | 29
SMILES | CHOP UPR activ | VLA-4 inh | UPR XBP1 act | CHOP inhibitor | B2AR ag
Cc1c(C#N)c(N)nc2c3c(sc12)NC(=O)CC3c1ccc(Cl)cc1 (centres undefined) | 4 | x | 8 | 101* | 26
CCOC(=O)c1c(C)[nH]c(O)c1C=Nc1ccc(C(F)(F)F)cc1 | 6 | -1 | 0 | 82* | -20
Cc1ccn2c(NC3CCCCC3)c(-c3cccc(-c4cccc(Cl)c4)c3)nc2c1 | 2 | -14 | 2 | x | 23
CCC(=O)OCCNc1cc(Sc2nccn2C)c2nonc2c1[N+](=O)[O-] | x | 23 | x | 109* | 83*
NC(CCCCCP(=O)(c1ccccc1)c1ccccc1)C(=O)O (centres undefined) | -2 | -2 | -4 | 5 | x
S=c1nc[nH]c2c1ncn2C1CCCC1 | x | -9 | x | -5 | -7
CCOc1ccc2nc(NCCNC(=S)NCCCN(C)C)c(C#N)cc2c1 | -1 | 4 | 1 | 1 | 11
O=[N+]([O-])c1ccc2nc(NN=Cc3ccc(O)cc3)sc2c1 | x | x | x | x | 17
Cc1cccc(NS(=O)(=O)c2cc(NC(=O)CC(=O)c3ccc([N+](=O)[O-])cc3)ccc2C)c1 | x | x | x | 93* | x
Cc1ccc([N+](=O)[O-])cc1-c1ccc(/C=N/NC(=O)c2cc3c(ccc4ccccc43)o2)o1 | 2 | -1 | -3 | 22 | 5
COc1ccc(CNCc2c(F)cccc2F)cc1OC | 5 | 1 | -2 | x | -1
Cc1nc(N2CCC(C)CC2)c2c(C)c(C(=O)Nc3ccc(C)c(F)c3)sc2n1 | -2 | 5 | -2 | 71* | 3
O=C(N=Nc1c(O)[nH]c2ccc(Cl)cc12)c1cc(-c2cccs2)nc2ccccc12 | x | -5 | x | -21 | 47*
O=S(=O)(NC1=NCCC1)c1cccc(NS(=O)(=O)c2ccc(OC(F)(F)F)cc2)c1 | -1 | -2 | -2 | -8 | -1
CCCCCCCc1nc2sc3c(c2c(=O)n1N)CC(C)(C)OC3 | 1 | 8 | 0 | 1 | 0
O=C(Nc1ccc(Cl)cc1)Nc1cccc2nsnc12 | 12 | 14 | 1 | 73* | -3
CCCCc1nc2ccc(S(=O)(=O)O)cc2[nH]1 | 1 | -10 | -3 | -3 | -6
Cc1ccccc1N=CC1=C(O)c2ccccc2C1=O | -5 | -3 | -7 | 78* | -10
O=C(Nc1ccc(-c2nc3ccccc3o2)c(O)c1)c1cc(-n2cnnc2)ccc1Cl | 7 | -20 | 13 | 92* | 22
Cc1cc(=O)n2nc(-c3ccc(C(F)(F)F)cc3)sc2n1 | 1 | 6 | -1 | 75* | -19
Cc1ccc(N/N=C2\CC(=O)c3ccccc32)cc1Cl | 49* | 37 | 96* | 18 | x
CC(=NNC(=O)CSc1nc2ccccc2o1)c1ccco1 | 0 | -8 | 2 | x | -15
Cc1ccc2oc(-c3ccc(NC(=O)c4ccc5c(c4)OCO5)cc3)nc2c1 | 6 | -23 | 4 | 17 | 4
C=CCN(CC=C)C(=O)COn1nnc2ccc(S(=O)(=O)N3CCOCC3)cc21 | 1 | -4 | -6 | x | 2
O=[N+]([O-])/C=C/c1cn(Cc2ccc(F)cc2)c2ccccc12 | 9 | 30 | -3 | 93* | 41
